Activity calls are given as the source filed them.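 Rule for the calls, unless noted: active = NADPH fluorescence slope more negative than the mean of all samples by about 3 SD, 99.7% confidence; inactive = the rest.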
How the values were obtained:
[1] = inhibitors of TNFa-induced NFkB p65 translocation, primary screen, imaging, HUVEC, MLSMR starter and 10KST1 sets (AID 438;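 active = inhibition above 20% together with a positive visual image hit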;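 note: compound added about 3h40 before a 20 min TNFalpha stimulation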;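 for inhibition: signal is the nuclear over cytoplasmic p65 intensity ratio per well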); settings: HUVEC TNFa-induced p65 nuclear translocation; cell count: measured here: nuclei count (cytotoxicity indicator), at 2.08 µM; inhibition: at 2 µM, stronger effect = higher value, 0% TNFa-plus-vehicle, 100% no-TNFa wells
[2] = inhibitors of mutant huntingtin aggregation, primary screen, imaging, exon1htt(103Q)mCFP cells, high-content imaging (AID 483;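 active = visual image review flags a hit and inhibition of aggregation exceeds 20%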;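 note: compound exposure lasted 3 days before fixation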;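 for nuclei count: percent of the per-plate median nuclei count of sample wells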); settings: exon1htt(103Q)mCFP cell line, aggregate imaging, at 2 µM; inhibition of aggregation: stronger effect = higher value; nuclei count: measured here: cell count, toxicity
[3] = inhibitors of E-selectin induction by TNFa, primary screen, imaging, HUVEC, immunofluorescence, MLSMR starter and 10KST1 sets (AID 487;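 active = visually confirmed hit in the image check and inhibition above 20%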;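 for inhibition: signal is fraction of cell area covered by stained E-selectin grains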;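 for nuclei count: 100% = median nuclei count of all wells on the same plate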); settings: HUVEC TNFalpha-induced E-selectin immunofluorescence imaging, at 2 µM; inhibition: stronger effect = higher value; nuclei count: measured here: cell number, toxicity
[4] = molecular target: Voltage-gated potassium channel subunit beta-2 (Rattus norvegicus) (UniProt P62483); experiment: KvBeta enzyme negative modulators, primary screen, biochemical, NADPH fluorescence (AID 622;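 active = fluorescence slope higher than the sample average by over 3 SD, cut at about -0.22 in these data, passing the limit was not always enough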;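 note: slope of raw intensity against log time taken from 70 to 1610 s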); settings: recombinant KvBeta, 4-cyanobenzaldehyde reduction, at 10 µM, stronger effect = higher value
[5] = molecular target: Voltage-gated potassium channel subunit beta-2 (Rattus norvegicus) (UniProt P62483); experiment: KvBeta positive modulators, primary screen, biochemical, NADPH fluorescence (AID 623); settings: Recombinant KvBeta, NADPH fluorescence decrease slope, 10 min; at 10 µM; stronger effect = lower value;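 note: fluorescence intensity change per second fitted from 20 to 320 s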
[6] = molecular target: Muscarinic acetylcholine receptor M4 (Homo sapiens) (UniProt P08173); experiment: compounds altering M4/GIRK thallium flux, either direction, primary screen, M4 allosteric agonist project, cell-based, HEK293 M4/GIRK, BTC-AM (AID 625;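 active = fluorescence slope after compound addition differing from the mean of all tested samples at 99.7% confidence, mostly higher but some lower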;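 note: thallium influx through GIRK channels coupled to M4 in HEK293 cells with BTC-AM dye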); settings: at 10 µM, actives lie on both sides
Method in brief: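 assay system = HEK293 cells with M4 receptor and GIRK channels | medium = pH 7.3 thallium assay buffer | doses = 10 µM final, single point | timing = cells overnight at 37 °C, BTC-AM loading 1 h, reads 2 min total | signal = BTC-AM fluorescence, 1 Hz kinetic reads | read-out = post-addition slope, 15–24 s, of baseline-normalized fluorescence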

[7] = inhibitors of Sendai virus-induced IRF3 signaling, primary screen, TLR/RLR signaling modifier project, cell-based, Sendai virus stimulus, luciferase, 10K MLSCN set (AID 602276;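 active = inhibition at or above 50% at 10 µM; inactive = inhibition below 50%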;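 note: firefly luciferase from ISG56 promoter only with Renilla not read in this screen; 0% = Sendai virus plus DMSO and 100% = medium plus DMSO without virus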); settings: HEK293 RL24 IRF3 luciferase reporter, at 10 µM, stronger effect = higher value
[8] = inhibitors of poly I:C-induced TLR3 signaling, primary screen, cell-based, poly I:C stimulus, luciferase, 10K MLSCN set (AID 602277;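 active = inhibition of the reporter signal at or above 50%; inactive = inhibition below 50%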); settings: HEK293-TLR3 RL24 IRF3 luciferase reporter, at 10 µM, stronger effect = higher value

Sequence of Muscarinic acetylcholine receptor M4 (Homo sapiens) (P08173 whole entry, looked up): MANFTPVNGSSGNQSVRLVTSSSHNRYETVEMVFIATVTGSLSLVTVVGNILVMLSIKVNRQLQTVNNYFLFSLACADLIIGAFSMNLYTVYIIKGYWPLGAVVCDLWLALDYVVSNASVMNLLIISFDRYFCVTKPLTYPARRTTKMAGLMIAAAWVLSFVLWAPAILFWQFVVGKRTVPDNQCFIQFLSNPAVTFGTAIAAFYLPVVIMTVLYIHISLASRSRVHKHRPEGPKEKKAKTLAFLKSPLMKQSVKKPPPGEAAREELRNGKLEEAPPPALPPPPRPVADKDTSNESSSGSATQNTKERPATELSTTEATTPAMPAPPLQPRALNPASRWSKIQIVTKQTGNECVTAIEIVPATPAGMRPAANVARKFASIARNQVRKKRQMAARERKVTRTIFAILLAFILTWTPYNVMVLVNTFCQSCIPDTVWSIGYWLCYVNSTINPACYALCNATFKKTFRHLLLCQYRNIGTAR
Sequence of Voltage-gated potassium channel subunit beta-2 (Rattus norvegicus) (P62483 whole entry, looked up): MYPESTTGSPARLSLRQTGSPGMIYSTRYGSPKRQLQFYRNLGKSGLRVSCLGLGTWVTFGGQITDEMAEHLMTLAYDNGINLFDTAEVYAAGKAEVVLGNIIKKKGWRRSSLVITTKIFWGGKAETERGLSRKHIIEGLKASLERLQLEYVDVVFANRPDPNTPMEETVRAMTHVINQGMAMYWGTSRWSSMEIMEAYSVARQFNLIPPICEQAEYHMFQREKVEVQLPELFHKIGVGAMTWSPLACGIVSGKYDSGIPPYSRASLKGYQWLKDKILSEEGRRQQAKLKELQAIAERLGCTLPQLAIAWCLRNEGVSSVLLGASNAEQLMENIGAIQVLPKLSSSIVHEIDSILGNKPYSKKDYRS

Row | Structure (SMILES) | cell count [1] | inhibition [1] | inhibition of aggregation [2] | nuclei count [2] [%] | inhibition [3] | nuclei count [3] [%] | fluorescence slope [4] | NADPH fluorescence slope [5] | fluorescence slope [6] | inhibition [7] | inhibition [8]
1 | CN(c1ccccc1)S(=O)(=O)c1cc(C(=O)N2CCN(c3ccccn3)CC2)ccc1Cl | 628 | 2.4% (inactive) | -6.5% (inactive) | 134 | -52.9% (inactive) | 108 | -0.475 (inactive) | -6e-05 (inactive) | 0.00416 (inactive) | 15.7% (inactive) | 13.1% (inactive)
2 | CC1(C)Cc2noc(N)c2C(C)(C)N1O | 762 | -11.6% (inactive) | -36.8% (inactive) | 118 | -81.1% (inactive) | 110 | -0.39 (inactive) | 4.7e-05 (inactive) | 0.00626 (inactive) | 13.8% (inactive) | 22.1% (inactive)
3 | CC(=O)Nc1nc(-c2ccc(Cl)cc2)nc(C)c1C(C)=O | 577 | 0.5% (inactive) | -13.8% (inactive) | 92.9 | -9.1% (inactive) | 90.1 | -0.261 (inactive) | -3.2e-05 (inactive) | 0.00747 (inactive) | 2.94% (inactive) | 6.23% (inactive)
4 | Cc1coc(NC(=O)CSc2nc(-c3ccncc3)cc(C(F)(F)F)c2C#N)n1 | 740 | -7.9% (inactive) | 16.1% (inactive) | 86.8 | -29.3% (inactive) | 115 | -0.471 (inactive) | -2.9e-05 (inactive) | 0.00557 (inactive) | 5.59% (inactive) | 8.54% (inactive)
5 | O=C(Nc1ccc2nn(-c3ccccc3)nc2c1)c1ccc(Br)o1 | 355 | -1.7% (inactive) | 9.1% (inactive) | 106 | 6.4% (inactive) | 101 | -0.213 (inactive) | -2.9e-05 (inactive) | 0.00781 (inactive) | -22.8% (inactive) | -70.4% (inactive)
6 | CC(=O)Nc1ccc(S(=O)(=O)n2cnc(C)c2)cc1 | 697 | -10.2% (inactive) | -20.6% (inactive) | 99.8 | -26.8% (inactive) | 118 | -0.584 (inactive) | 4.1e-05 (inactive) | 0.0072 (inactive) | -6.5% (inactive) | -8.68% (inactive)
7 | COc1cccc(-n2c(C)nc3c(cnn3-c3ccc(Cl)cc3)c2=O)c1 | 238 | -6.4% (inactive) | -13.4% (inactive) | 94.3 | -14.1% (inactive) | 114 | -0.553 (inactive) | 7.6e-06 (inactive) | 0.00702 (inactive) | -4.02% (inactive) | 4.48% (inactive)
8 | O=C(OCc1cccs1)c1ccccc1NS(=O)(=O)c1ccc2c(c1)OCCO2 | 709 | -6.7% (inactive) | 10.3% (inactive) | 84.5 | 9.5% (inactive) | 108 | -0.626 (inactive) | -2.4e-05 (inactive) | 0.00639 (inactive) | 3.25% (inactive) | -18.1% (inactive)
9 | Cc1ccc(C(=O)Nc2ccc3c(c2)OCO3)o1 | 466 | 0% (inactive) | -13.9% (inactive) | 106 | -17.5% (inactive) | 121 | -0.603 (inactive) | -2.2e-05 (inactive) | 0.00576 (inactive) | -40.3% (inactive) | -49.6% (inactive)
10 | O=C(O)CCN1C(=O)c2ccccc2C1=O | 325 | 5.2% (inactive) | -1.9% (inactive) | 91.2 | -54.5% (inactive) | 107 | -0.585 (inactive) | -3e-05 (inactive) | 0.00348 (inactive) | 14.6% (inactive) | 6.42% (inactive)
11 | Cc1cccc2cc(C#N)c(NCCNC(=O)NC3CCCCC3)nc12 | 463 | -5.1% (inactive) | -41% (inactive) | 85.8 | -40.3% (inactive) | 176 | -0.471 (inactive) | -0.000184 (inactive) | 0.00443 (inactive) | -2.87% (inactive) | 1.15% (inactive)
12 | COc1cc(-c2nc(-c3cccc(C(F)(F)F)c3)no2)cc(OC)c1OC | 413 | 5.3% (inactive) | 3.5% (inactive) | 102 | -78.2% (inactive) | 109 | -0.554 (inactive) | -5.5e-05 (inactive) | 0.00715 (inactive) | 3.75% (inactive) | -10.8% (inactive)
13 | CCCCC(c1nnnn1CS(=O)(=O)c1ccc(C)cc1)N1CCN(c2ccccc2)CC1 (stereo not drawn) | 370 | 6.6% (inactive) | -10.3% (inactive) | 100 | -47.5% (inactive) | 102 | -0.46 (inactive) | -2.8e-05 (inactive) | 0.00637 (inactive) | 32% (inactive) | 16.2% (inactive)
14 | CN(C)S(=O)(=O)c1ccc(S(=O)(=O)Nc2ccc3c(c2)oc2ccccc23)cc1 | 414 | -7.9% (inactive) | -3.8% (inactive) | 107 | 4.6% (inactive) | 92 | -0.54 (inactive) | -5.2e-05 (inactive) | 0.00569 (inactive) | -8.93% (inactive) | -1.94% (inactive)
15 | CCN(CC)c1ccc(CNc2ccc(Br)cn2)cc1 | 388 | -2.4% (inactive) | -13.8% (inactive) | 101 | -74.6% (inactive) | 122 | -0.546 (inactive) | -0.000144 (inactive) | 0.00212 (inactive) | -41.1% (inactive) | -92.7% (inactive)
16 | CC(O)CN(Cc1cccc(Cl)c1)CC(C)O (stereo not drawn) | 473 | 0.5% (inactive) | 1.4% (inactive) | 100 | 10.2% (inactive) | 95.1 | -0.431 (inactive) | 1.1e-05 (inactive) | 0.00551 (inactive) | 18.8% (inactive) | 19.5% (inactive)
17 | COc1ccc(-c2noc(COc3ccc4ccccc4c3Br)n2)cc1OC | 565 | 14.8% (inactive) | -29.8% (inactive) | 109 | 8.2% (inactive) | 104 | -0.564 (inactive) | -3e-05 (inactive) | 0.00985 (inactive) | -38.1% (inactive) | -45.2% (inactive)
18 | Clc1ccc(Cc2nn3c(-c4ccncc4)nnc3s2)cc1 | 322 | -5.1% (inactive) | 5.5% (inactive) | 83.3 | -102% (inactive) | 110 | -0.523 (inactive) | -0.000147 (inactive) | 0.00382 (inactive) | -1.37% (inactive) | -9.67% (inactive)
19 | CCCn1nnnc1SCC(=O)c1ccc2c(c1)OCCO2 | 571 | 2.6% (inactive) | -22.6% (inactive) | 120 | 34% (inactive) | 101 | -0.441 (inactive) | 0.000111 (inactive) | 0.00722 (inactive) | -31.3% (inactive) | -69.8% (inactive)
20 | Cc1nnc2ccc(N3CCC4(CC3)OCCO4)nn12 | 538 | -21% (inactive) | 9.6% (inactive) | 112 | -83% (inactive) | 117 | -0.322 (inactive) | -3.3e-05 (inactive) | 0.00635 (inactive) | 12.5% (inactive) | 8.72% (inactive)
21 | O=C1c2oc3ccccc3c(=O)c2C(c2ccccn2)N1Cc1ccccc1 (stereo not drawn) | 440 | -8.7% (inactive) | 1.8% (inactive) | 106 | -49.4% (inactive) | 125 | -0.563 (inactive) | -9.3e-06 (inactive) | 0.00477 (inactive) | -16.4% (inactive) | -22.3% (inactive)
22 | CCOC(=O)N1CCN(C(=O)C(NS(=O)(=O)c2cccc3nsnc23)c2ccccc2)CC1 (stereo not drawn) | 588 | 1.5% (inactive) | 13.3% (inactive) | 106 | 51.1% (inactive) | 81.6 | -0.599 (inactive) | 1.3e-05 (inactive) | 0.0056 (inactive) | 3.16% (inactive) | 9.73% (inactive)
23 | c1ccc2c(NC3CCCC3)nnc(NC3CCCC3)c2c1 | 797 | 7.4% (inactive) | -6.1% (inactive) | 106 | -69.1% (inactive) | 131 | -0.419 (inactive) | 2.2e-05 (inactive) | 0.00394 (inactive) | 7.77% (inactive) | 7.29% (inactive)
24 | CC1(C)C2CCC1(CS(=O)(=O)NCc1ccc(C(=O)O)cc1)C(=O)C2 (stereo not drawn) | 517 | -16.3% (inactive) | 1.1% (inactive) | 90.1 | 46.1% (inactive) | 100 | -0.606 (inactive) | 2.9e-05 (inactive) | 0.00724 (inactive) | 36.1% (inactive) | 30.6% (inactive)
25 | CCCCn1nnnc1SCC(=O)Nc1cccc(C)n1 | 554 | -46.9% (inactive) | 9% (inactive) | 112 | -47.5% (inactive) | 107 | -0.329 (inactive) | -3.8e-05 (inactive) | 0.00669 (inactive) | -10.8% (inactive) | -6.38% (inactive)
26 | CCCSC1=C(C#N)C(c2ccccc2OCC)CC(=O)N1 (stereo not drawn) | 443 | 0.5% (inactive) | 0.2% (inactive) | 111 | 9.8% (inactive) | 95 | -0.454 (inactive) | -2.4e-05 (inactive) | 0.00486 (inactive) | 17.2% (inactive) | 17.7% (inactive)
27 | O=C(CCn1nc(-c2ccc(Cl)cc2)ccc1=O)N1CCN(c2ccccn2)CC1 | 244 | -0.9% (inactive) | 26.9% (inactive) | 100 | 36.1% (inactive) | 98.7 | -0.582 (inactive) | -8.6e-06 (inactive) | 0.00547 (inactive) | 7.53% (inactive) | 10.9% (inactive)
28 | COC(=O)Cc1c(C)nc2nc(-c3ccco3)[nH]n2c1=O | 409 | 1.2% (inactive) | 5.5% (inactive) | 93.6 | -28.5% (inactive) | 105 | -0.467 (inactive) | -4e-05 (inactive) | 0.00635 (inactive) | 9.5% (inactive) | 19.1% (inactive)

Reference: PubChem BioAssay
